Rows were chosen to be rich in hits. Some 8.8% of all compounds tested hit in one or more screens of this group.
S1P3 ag = activates the human S1P3 receptor | Q99500 | S1P3 NFAT-BLA reporter cells, agonism, FRET ratio; relative to 1 µM S1P, basal subtracted | activation, % at 4.5 µM | 0.1% of 60,000 active | AID 373;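 active = activation above the screen-wide mean plus 3 SD, cut at about 4.5% in these data, passing the limit was not always enough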
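Assay system: CHO cells stably expressing human S1P3, Gα16 and NFAT-β-lactamase reporter. Timing: overnight plating, 4 h compound 37 °C, 2 h substrate RT. Signal: β-lactamase FRET emission ratio 460/535 nm. Measure: percent activation versus median 1 µM S1P response, basal-subtracted, per plate. Repeats: primary screen single test, confirmation screen in triplicate.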
S1P1 ag pot = activates or potentiates agonism at human S1P1 receptor; P21453; 0.57% of 56,000 active; S1P1 CRE-bla cells, forskolin, beta-lactamase FRET, potentiator mode; S1P1 agonist co-added at EC20, 2 nM; 100% = saturating reference agonist, 0% = basal; activation, % at 9.5 µM;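 active = activation above a cutoff set at the mean activation of all tested compounds plus 3 SD, cut at about 54% in these data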;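 note: forskolin at 4 µM as EC80 and the EC20 agonist is SEW2871; 100% = SEW2871 at its EC100 plus forskolin at EC80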
Target sequence (P21453 whole entry, looked up): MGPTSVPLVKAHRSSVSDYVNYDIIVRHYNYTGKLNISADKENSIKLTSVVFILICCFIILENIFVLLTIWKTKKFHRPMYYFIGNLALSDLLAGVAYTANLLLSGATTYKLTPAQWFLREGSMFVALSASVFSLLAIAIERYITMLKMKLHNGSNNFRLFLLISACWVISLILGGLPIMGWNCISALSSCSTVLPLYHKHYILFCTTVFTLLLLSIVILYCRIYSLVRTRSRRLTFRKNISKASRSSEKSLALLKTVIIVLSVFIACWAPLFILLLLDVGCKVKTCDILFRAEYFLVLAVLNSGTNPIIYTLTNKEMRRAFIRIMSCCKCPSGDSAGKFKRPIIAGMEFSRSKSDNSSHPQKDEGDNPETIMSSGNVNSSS
M1 ag = agonists of M1 muscarinic receptor; CHO-M1 cells, Fluo-4 calcium fluorescence, agonist mode; stronger effect = higher value; B-score at 10 µM; 3% of 64,000 active; AID 626;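 active = fluorescence rise, raw or as B-score row- and column-corrected plate score, outside the 99.7% band of its plate's samples, either direction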
M1 antag = antagonists of rat M1 muscarinic receptor. P08482. CHO-M1 cells, Fluo-4 calcium, ACh EC80 antagonist mode; stronger effect = lower value. B-score at 10 µM. 3.4% of 64,000 active;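 active = calcium fluorescence response, raw or row-and-column corrected B-score, differing from the plate sample mean either way at a set confidence level, mostly lower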
RORa activator = activates the human nuclear receptor RORA; P35398; CHO-K1 Gal4-RORA LBD luciferase reporter, luminescence; percent increase over mock-subtracted basal signal; activation, % at 10 µM; 1.5% of 65,000 active; AID 560;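 active = activation above the mean of all tested compounds plus 3 SD, cut at about 49% in these data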;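 note: 0% = DMSO-treated RORA cells and 100% = added signal equal to DMSO minus mock-transfected cells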
SF1 activator = activators of human nuclear receptor SF-1; 1.9% of 65,000 active; activation, % at 10 µM; CHO-K1 Gal4-SF-1 LBD luciferase reporter; % increase over DMSO SF-1-specific signal;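 active = activation above the mean activation of all tested compounds plus 3 SD, cut at about 50% in these data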
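System: CHO-K1 cells with Gal4–hSF-1 LBD chimera plus Gal4-driven luciferase; quantity: 4,000 CHO-K1 cells per well; compound: one dose, 10 µM compound, 1% DMSO; times: 20 h compound treatment, 37 °C; measured by: SteadyLite luciferase luminescence; read-out: percent activation versus DMSO; benchmarks: DMSO and mock-transfected background; replicates: one test per compound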
* = called active by the depositor; x = no result shown.

SMILES	S1P3 ag	S1P1 ag pot	M1 ag	M1 antag	RORa activator	SF1 activator
CCCC1C2CN(C(C)C)CC=C2C(C#N)=C(N)C1(C#N)C#N (stereo not given)	1	-10	8.3*	0.61	-5	-4
COc1ccc(CCNC(=O)c2cnn3cccnc23)cc1OC	0	x	-0.38	0.12	5	-7
Cn1c(/N=C/c2cc(Cl)ccc2O)nc2ccccc21	-1	1	2.5*	0.32	28	6
CCC(c1nnnn1CCC(C)C)N1CCC(C(N)=O)CC1 (stereo not given)	0	5	-0.074	0.28	-15	-6
COCCCn1c(SCC(=O)N(C)C)nnc1-c1ccccc1	0	-1	0.096	0.25	-2	8
CCc1ccc(C(=O)N2CCCC2)s1	-1	-9	0.16	-0.44	-6	11
CC(C)(C)n1ncc2c(=O)n(CC(=O)c3ccccc3)cnc21	-1	-6	0.064	-0.84	55*	93*
CC(=O)N1CCC(C(=O)Nc2ccccc2)(N(Cc2ccccc2)C(=O)c2cccnc2)CC1	x	x	-0.53	-0.32	2	1
CN(C(=O)c1cnccn1)c1nnc(-c2cnccn2)s1	-1	-13	-0.7	-0.21	6	-10
CCN(c1ccccc1)c1ncnc2c1cnn2-c1ccccc1	-1	-34	0.45	-0.038	59*	59*
Cc1cccc(N2CCN(C(=O)CSCc3c(C)noc3C)CC2)c1C	-1	82*	2.7	-0.84	-18	-50
COc1cc(C2C(C#N)=C(N)Oc3cc(C)n(Cc4ccccn4)c(=O)c32)cc2c1OCO2 (stereo not given)	-3	3	34*	-10*	-9	2
COc1cc2ccccc2cc1C(=O)Nc1cccnc1	2	x	0.54	2	77*	50*
CC(=O)c1cccc(NC(=O)Oc2ccccc2)c1	-1	-19	-0.58	0.041	4	-1
Cc1nnc2c3cnn(-c4ccc(Cl)cc4)c3ncn12	x	x	1.8	-0.23	65*	25
CCOC(=O)N1CCN(C(=O)CCCOc2ccccc2)CC1	-1	2	0.91	-0.12	38	75*
Cc1nn(-c2ccccc2)c(-c2ccccc2)c1C(=O)O	x	x	-0.087	-0.41	x	x
O=C(O)c1ccc2oc(SCC(=O)N3CCCCC3)nc2c1	1	7	x	x	29	54*
CCOc1ccc(C2C(C#N)=C(N)SC(N)=C2C#N)cc1OC	-5	-32	64*	1	-18	-4
O=C(NCc1ccccn1)C1CCCN(S(=O)(=O)c2cccc3nsnc23)C1 (stereo not given)	1	-8	-0.19	0.038	16	-1
O=C(NCc1cccs1)c1ccc(Cl)s1	-1	1	0.34	0.22	-4	9
CCOC(=O)c1cccc2c1-c1ccccc1/C2=N/O	-1	62*	0.68	-0.32	0	-16
O=S(=O)(Nc1ccc2c(c1)nc1n2CCOC1)c1ccc(Cl)cc1	-1	12	-0.11	0.19	-16	-4
O=C(CCN1CCN(CCC(=O)c2ccccc2)CC1)c1ccccc1	-2	-7	-1.1	0.31	-7	-15
CCOc1cc(N2CCOCC2)c(OCC)cc1NC(=O)C(NC(=O)c1ccco1)C(C)C (stereo not given)	0	-1	-0.024	0.13	-5	13
CCOCCCn1c(=N)c(C(=O)Nc2cc(C)on2)cc2c(=O)n3ccccc3nc21	-1	x	5.9*	-0.18	-19	-16
CCC(=O)Nc1cc(C)c(NC(=O)c2ccccc2OC)cn1	0	0	-1.6	0.71	17	7
CCOC(=O)N1CCC(NC(=O)Cc2ccc(-n3c(=O)[nH]c4ccccc4c3=O)cc2)CC1	1	-10	-0.082	-0.39	-7	-5
COc1cccc(C(=O)Nc2ncc3c(n2)CC(c2ccc(OC)cc2OC)CC3=O)c1 (stereo not given)	-1	5	-0.72	0.8	18	57*
CN1CCN(/C=N/c2sc3c(c2C#N)CCCCC3)CC1	-4	12	0.47	0.48	34	54*

High-throughput results deposited in PubChem BioAssay by several laboratories.
